ChEMBL document CHEMBL1914305, “Synthesis and structure-activity evaluation of isatin-β-thiosemicarbazones with improved selective activity toward multidrug-resistant cells expressing P-glycoprotein” (J Med Chem, 2011)
The source made the active and inactive calls. No cut-off for these calls is given here.

Legend:
NIH3T3 [1] = experiment: Cytotoxicity against mouse NIH/3T3 cells after 72 hrs by MTT assay; format: cell-based; details: NIH3T3, 72 h
Outline: (§1)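 Grown in DMEM with 10% FBS. MTT assay: 4000 cells/well, 24 h settling, serial dilutions of drug, 72 h at 37 °C in 5% CO2. MTT in IMDM 4 h, then acidified ethanol 15 min, A570 with 690 nm background. IC50 is the concentration reducing absorbance to 50% of untreated control. Three experiments in triplicate. KB-V1-R comes from KB-V1 grown long-term drug-free.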

NIH3T3 [2] = experiment: Cytotoxicity against mouse NIH/3T3 cells selected at 30 ug/ml vincristine after 72 hrs by MTT assay; format: functional, cell-based; details: NIH3T3, 72 h, in the assay text read “30 ng/ml” for “30 ug/ml”; outline: as §1
HEK293 [3] = experiment: Cytotoxicity against human HEK293 cells transfected with plasmid expressing MDR1 after 72 hrs by MTT assay; format: functional, cell-based; details: HEK293, 72 h
Outline: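 ABCB1-transfected HEK293 grown in DMEM with 10% FBS and 1 mg/mL G418. MTT assay: 4000 cells/well for 24 h, serial drug dilutions, 72 h at 37 °C, 5% CO2. MTT 4 h, acidified ethanol lysis, A570 corrected at 690 nm. IC50 at 50% of untreated absorbance. Three experiments in triplicate.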

[4] = Cytotoxicity against human Ew36 cells after 72 hrs by MTT assay; format: functional, cell-based; details: Ew36, 72 h
Outline: (§2)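 Lines grown in RPMI with 10% FBS and 2 mM L-glutamine. MTT assay: 4000 cells/well attached 24 h before serially diluted drug, then 72 h exposure at 37 °C, 5% CO2. MTT in IMDM 4 h, lysis in acidified ethanol 15 min, absorbance 570 nm minus 690 nm. IC50 is the concentration halving untreated absorbance. Three independent experiments, each in triplicate.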

[5] = Cytotoxicity against human ZR-75B cells after 72 hrs by MTT assay; format: functional, cell-based; outline: as §2
[6] = Cytotoxicity against P-gp-negative human KB-3-1 cells after 72 hrs by MTT assay in presence of 10 uM CsA; format: functional, cell-based; details: KB 3-1, 72 h
Outline: (§3)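 KB-3-1 and KB-V1 cells in DMEM. Test drug co-administered with a P-gp inhibitor at: verapamil 1 uM, CsA 10 uM, DCPQ 100 nM, TQR 100 nM. MTT assay after 72 h at 37 °C: 4000 cells/well, MTT 4 h, acidified ethanol, A570 corrected at 690 nm. IC50 ± SD at 50% of untreated absorbance. Three experiments in triplicate.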

NCI/ADR-RES = experiment: Cytotoxicity against adriamycin-selected human NCI/ADR-RES cells after 72 hrs by MTT assay; format: functional, cell-based; outline: as §2
[7] = Cytotoxicity against P-gp expressing human KBV1 cells after 72 hrs by MTT assay in presence of 100 nM TQR; details: KB-V1, 72 h
NIH3T3 [8] = experiment: Cytotoxicity against mouse NIH/3T3 cells selected at 1 ug/mL colchicine after 72 hrs by MTT assay; format: functional, cell-based; details: NIH3T3, 72 h; outline: as §1
[9] = Cytotoxicity against doxorubicin-selected human ZR-75B cells after 72 hrs by MTT assay; format: functional, cell-based; outline: as §2
NIH3T3 [10] = experiment: Cytotoxicity against mouse NIH/3T3 cells transfected with wild-type P-gp G185 after 72 hrs by MTT assay; format: functional, cell-based; details: NIH3T3, 72 h; outline: as §1
[11] = Cytotoxicity against human Ew36 cells selected at 120 ng/mL vincristine after 72 hrs by MTT assay; format: functional, cell-based; details: Ew36, 72 h; outline: as §2
[12] = Selectivity ratio of IC50 for pig LLC-PK1 cells transfected with empty vector to IC50 for pig LLC-PK1 cells; format: ADME, cell-based, Sus scrofa; details: read-out: Ratio IC50
Outline: (§4)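 Selectivity ratio: IC50 in the parental or empty-vector cells divided by IC50 in the P-gp-expressing cells (KB-V1, or ABCB1-transfected LLC-PK1). MTT assay: 4000 cells/well established for 24 h, then 72 h exposure to serially diluted drug at 37 °C, 5% CO2. MTT for 4 h, acidified ethanol lysis, A570 corrected at A690. IC50 is the concentration giving 50% of untreated absorbance, from at least three experiments.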

[13] = Cytotoxicity against P-gp expressing human KBV1 cells after 72 hrs by MTT assay in presence of 10 uM CsA; format: functional, cell-based; details: KB-V1, 72 h; outline: as §3
[14] = Cytotoxicity against P-gp-negative human KB-3-1 cells after 72 hrs by MTT assay in presence of 1 uM verapamil; format: functional, cell-based; details: KB 3-1, 72 h; outline: as §3
NIH3T3 [15] = experiment: Cytotoxicity against 2.4 ug/mL vincristine selected mouse NIH/3T3 cells transfected with P-gp Ser to Asp phosphorylation mutant after 72 hrs by MTT assay; format: functional, cell-based; details: NIH3T3, 72 h; outline: as §1
[16] = Aqueous solubility of the compound; format: physicochemical; details: buffer
HEK293 [17] = experiment: Cytotoxicity against human HEK293 cells after 72 hrs by MTT assay; format: functional, cell-based; details: HEK293, 72 h; outline: as §1
MDA-MB-231 [18] = experiment: Cytotoxicity against human MDA-MB-231 cells selected at 100 ug/ml vinblastine after 72 hrs by MTT assay; format: functional, cell-based; details: MDA-MB-231, 72 h, in the assay text read “100 ng/ml” for “100 ug/ml”; outline: as §2
[19] = Cytotoxicity against human MES-SA cells after 72 hrs by MTT assay; format: functional, cell-based
Outline: (§5)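 MES-SA and MES-SA/Dx5 lines kept in McCoy's 5A with 10% FBS. MTT assay: seeded at 4000 cells/well for 24 h, serial drug dilutions, 72 h at 37 °C and 5% CO2. MTT 4 h, acidified ethanol lysis, A570 corrected at 690 nm. IC50 is 50% absorbance versus untreated wells. Three separate experiments in triplicate.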

OVCAR-8 = experiment: Cytotoxicity against human OVCAR8 cells after 72 hrs by MTT assay; format: functional, cell-based; details: OVCAR-8, 72 h; outline: as §2
NIH3T3 [20] = experiment: Cytotoxicity against mouse NIH/3T3 cells transfected with wild type p-glycoprotein ABCB1 selected at 600 ug/ml vincristine after 72 hrs by MTT assay; format: functional, cell-based; details: NIH3T3, 72 h, in the assay text read “600 ng/ml” for “600 ug/ml”; outline: as §1
SW-620 [21] = experiment: Cytotoxicity against human SW620 cells selected at 20 ng/mL adriamycin after 72 hrs by MTT assay; format: functional, cell-based; details: SW-620, 72 h; outline: as §2
[22] = Cytotoxicity against P-gp expressing human KBV1 cells after 72 hrs by MTT assay in presence of 1 uM verapamil; format: functional, cell-based; details: KB-V1, 72 h; outline: as §3
[23] = Cytotoxicity against adriamycin-selected human MES-SA cells after 72 hrs by MTT assay; format: functional, cell-based; outline: as §5
SW-620 [24] = experiment: Cytotoxicity against human SW620 cells after 72 hrs by MTT assay; format: functional, cell-based; details: SW-620, 72 h; outline: as §2
MDA-MB-231 [25] = experiment: Cytotoxicity against human MDA-MB-231 cells after 72 hrs by MTT assay; format: functional, cell-based; details: MDA-MB-231, 72 h; outline: as §2
CHO [26] = experiment: Cytotoxicity against CHO cells after 72 hrs by MTT assay; format: cell-based; details: Cricetulus griseus
Outline: (§6)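 CHO and colchicine-selected C5 cells kept in AlphaMEM with 10% FBS. MTT assay: 4000 cells/well settled 24 h, then serially diluted drug added. Incubated 72 h at 37 °C, 5% CO2. MTT in IMDM for 4 h, then acidified ethanol lysis for 15 min. Read A570, background-corrected at 690 nm. IC50 is the concentration giving 50% of untreated absorbance. Three experiments, each in triplicate.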

[27] = Cytotoxicity against P-gp expressing human KBV1 cells after 72 hrs by MTT assay in presence of 100 uM DCPQ; details: KB-V1, 72 h
CHO [28] = experiment: Cytotoxicity against CHO cells selected at 1 ug/mL colchicine after 72 hrs by MTT assay; format: functional, cell-based; details: Cricetulus griseus; outline: as §6
LLC-PK1 [29] = experiment: Cytotoxicity against pig LLC-PK1 cells after 72 hrs by MTT assay; format: cell-based; details: Sus scrofa, LLC-PK1, 72 h
Outline: (§7)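 LLC-PK1 empty-vector lines grown in M199 with 10% FBS; transfected lines also in 0.5 mg/mL G418. MTT assay: 4000 cells/well for 24 h, then serially diluted drug for 72 h at 37 °C, 5% CO2. MTT 4 h, acidified ethanol, A570 minus 690 nm. IC50 is 50% of untreated absorbance. Triplicate wells, three experiments.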

LLC-PK1 [30] = experiment: Cytotoxicity against pig LLC-PK1 cells transfected with empty vector after 72 hrs by MTT assay; format: cell-based; details: Sus scrofa, LLC-PK1, 72 h; outline: as §7
[31] = Cytotoxicity against P-gp-negative human KB-3-1 cells after 72 hrs by MTT assay in presence of 100 nM TQR; details: KB 3-1, 72 h
[32] = Cytotoxicity against P-gp-negative human KB-3-1 cells after 72 hrs by MTT assay in presence of 100 nM DCPQ; details: KB 3-1, 72 h
NCI-H460 [33] = experiment: Cytotoxicity against ABCG2-expressing human H460 cells at 10 to 20 uM after 72 hrs by MTT assay in presence of ABCG2 substrate 5 uM mitoxantrone; format: functional, cell-based
KB-V1 = experiment: Cytotoxicity against P-gp expressing human KBV1 cells after 72 hrs by MTT assay in presence of 4 uM P-gp substrate Rh123; format: functional, cell-based
[34] = Selectivity ratio of IC50 for human KB-3-1 cells to IC50 for human KBV1 cells selected at 1 ug/mL vinblastine; format: functional; outline: as §4
[35] = Cytotoxicity against P-gp expressing human KBV1 revertant cells after 72 hrs by MTT assay; format: functional, cell-based; details: KB-V1, 72 h, in the assay text read “P-gp-negative” for “P-gp expressing”; outline: as §1
NCI-H460 [36] = experiment: Cytotoxicity against ABCG2-expressing human H460 cells at 10 uM after 72 hrs by MTT assay; format: functional, cell-based
[37] = Cytotoxicity against vinblastine-selected human KBV1 cells after 72 hrs by MTT assay; format: functional, cell-based; details: KB-V1, 72 h; outline: as §1
[38] = Cytotoxicity against human KB-3-1 cells after 72 hrs by MTT assay; format: functional, cell-based; details: KB 3-1, 72 h
Outline: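 Grown in DMEM with 10% FBS. MTT assay: 4000 cells/well, 24 h settling, serial dilutions of drug, 72 h at 37 °C in 5% CO2. MTT in IMDM 4 h, then acidified ethanol 15 min, A570 with 690 nm background. Three experiments in triplicate. KB-V1-R comes from KB-V1 grown long-term drug-free.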

Compound COc1ccc(NC(=S)NNC2=c3ccccc3=NC2=O)cc1 has an IC50 (NIH3T3 [1]) of 8.12 µM, an IC50 (NIH3T3 [2]) of 4.58 µM and an IC50 (HEK293 [3]) of 2.55 µM. The IC50 [4] was 2.48 µM, the IC50 [5] was 5.06 µM and the IC50 [6] was 11.4 µM. It also gave an IC50 (NCI/ADR-RES) of 3.79 µM, an IC50 [7] of 11.6 µM and an IC50 (NIH3T3 [8]) of 3.17 µM. For the same compound, the IC50 [9] was 1.21 µM, the IC50 (NIH3T3 [10]) was 1.06 µM and the IC50 [11] was 0.99 µM. It also gave a selectivity ratio [12] of 9.2, an IC50 [13] of 8.33 µM and an IC50 [14] of 9.68 µM. For the same compound, the IC50 (NIH3T3 [15]) was 3.14 µM, the solubility [16] was less than 0.2 µg/mL and the IC50 (HEK293 [17]) was 6.23 µM. It also gave an IC50 (MDA-MB-231 [18]) of 4.86 µM, an IC50 [19] of 22.4 µM and an IC50 (OVCAR-8) of 6.69 µM. The IC50 (NIH3T3 [20]) was 3.59 µM, the IC50 (SW-620 [21]) was 3.74 µM and the IC50 [22] was 2.23 µM. The IC50 [23] was 13.8 µM, the IC50 (SW-620 [24]) was 9.04 µM and the IC50 (MDA-MB-231 [25]) was 13.8 µM. The IC50 (CHO [26]) was 3.04 µM, the IC50 [27] was 14 µM and the IC50 (CHO [28]) was 0.97 µM. For the same compound, the IC50 (LLC-PK1 [29]) was 3.99 µM, the IC50 (LLC-PK1 [30]) was 36.8 µM and the IC50 [31] was 12.1 µM. The IC50 [32] was 12.4 µM.
For O=C1Nc2ccccc2/C1=N/NC(=S)Nc1ccc([N+](=O)[O-])cc1, the Activity (NCI-H460 [33]) was “Active”, the IC50 [7] was 6.35 µM and the selectivity ratio [12] was 6.4. The solubility [16] was less than 0.2 µg/mL, the Activity (KB-V1) was “Active” and the “Ratio IC50” value [34] was 8.3. For the same compound, the IC50 [35] was 7.21 µM, the Activity (NCI-H460 [36]) was “Active” and the IC50 [37] was 2.07 µM. For the same compound, the IC50 [38] was 15.6 µM, the IC50 (LLC-PK1 [29]) was 4.46 µM and the IC50 (LLC-PK1 [30]) was 28.4 µM. It also gave an IC50 [31] of 10 µM.
